Assay results: publication PMC8535816 (Science Advances, 2021)
Positions of bridges follow the written chain, without caps; N, C: chain ends. No end group written: not given here. *: point of attachment. Biotin = O=C1N[C@H]2[C@H](CS[C@H]2CCCCC(=O)*)N1; Ahx = NCCCCCC(=O)O

Assays:
OCN^−/− mice [1] = experiment: ICV delivery of OCN into OCN^−/− mice: OPC/OL numbers and myelin proteins; type: in vivo, mouse; conditions: ICV 100 ng/day for 10 days
Outline: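 OCN−/− mice received synthesized mouse OCN at 100 ng/day, or PBS, by ICV infusion for 10 days. For proliferation, BrdU at 100 μg/g was given i.p. 2 days before sacrifice, and sections were co-stained for BrdU/PDGFRα. For differentiation, BrdU at 200 μg/g was pulsed for four consecutive days from the start of treatment, with BrdU/CC1 co-staining at the end. Positive cells were counted per 0.25 mm2 in CC.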

[2] = OCN level in CC and SC after ICV delivery into OCN^−/− mice; type: in vivo, mouse; conditions: ICV infusion 100 ng/day for 10 days, n = 5
[3] = target: human GPR37 overexpressed on HEK293-based cells (human) (UniProt O15354); experiment: saturation binding of biotinylated ligand to transfected cells
human GPR37 [4] = target: T1, human GPR37 (Homo sapiens, UniProt O15354); experiment: cAMP production, GPR37-transfected HEK293 cells; type: cell-based; conditions: forskolin and/or OCN 30 min, cAMP-Glo Max
T1 sequence (O15354 27-613): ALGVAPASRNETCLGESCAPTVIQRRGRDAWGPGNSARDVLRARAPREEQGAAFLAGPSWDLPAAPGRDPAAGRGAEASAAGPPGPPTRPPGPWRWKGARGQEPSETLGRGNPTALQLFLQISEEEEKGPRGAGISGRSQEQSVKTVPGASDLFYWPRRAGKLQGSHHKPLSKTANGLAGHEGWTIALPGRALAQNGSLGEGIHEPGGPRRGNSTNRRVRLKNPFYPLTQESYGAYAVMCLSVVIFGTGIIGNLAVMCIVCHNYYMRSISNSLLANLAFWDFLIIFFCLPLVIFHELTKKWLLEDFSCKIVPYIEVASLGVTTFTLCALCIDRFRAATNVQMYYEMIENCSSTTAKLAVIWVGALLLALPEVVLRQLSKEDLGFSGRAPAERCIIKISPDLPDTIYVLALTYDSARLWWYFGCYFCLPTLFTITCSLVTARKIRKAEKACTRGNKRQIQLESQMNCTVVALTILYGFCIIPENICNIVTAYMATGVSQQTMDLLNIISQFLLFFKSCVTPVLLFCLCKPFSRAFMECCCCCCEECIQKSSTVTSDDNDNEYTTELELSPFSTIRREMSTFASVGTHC
Outline: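 HEK293 cells were transfected with human GPR37 for 48 h, then seeded on poly-L-lysine-coated plates. They were exposed to forskolin and/or graded OCN for 30 min. cAMP was measured by luminescent cAMP-Glo Max assay. At least four experiments, each in triplicate.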

primary rat OLs [5] = experiment: Myelin PLP1 and MBP expression in primary rat OLs/OPCs in differentiation medium; type: cell-based; conditions: n = 3 independent experiments
[6] = ref [15]–[18]; cited from earlier work
OCN^−/− mice [7] = experiment: Hot plate test; type: in vivo; conditions: mouse OCN 50 ng/g i.p. for 10 days, hot plate 53°C, n ≥ 6
Outline: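 Mice aged 8 weeks were placed on a hot plate held at 53°C. Latency was scored as the time to lick or flick a hind paw, or to jump. The plate temperature was calibrated to give a withdrawal response within 10 to 15 s in control mice. OCN−/− mice received synthesized mouse OCN at 50 ng/g body weight i.p. for 10 days before testing.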

human GPR37L1 [8] = experiment: PRESTO-Tango β-arrestin recruitment, GPR37L1-transfected HTLA cells; type: cell-based; conditions: cells expressing GPR37L1 (HTLA)
Outline: (§1)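 HTLA cells (HEK293 carrying a tTA-luciferase reporter and β-arrestin2–TEV), kept under puromycin 2 μg/ml plus hygromycin B 100 μg/ml, expressing GPR37-Tango or GPR37L1-Tango. Seeded on poly-L-lysine; the next day given graded OCN concentrations in assay buffer for 24 h. Luciferase reagent (20-fold diluted) added for 15–20 min at 20–25°C; luminescence read as RLU. Concentration-response curves fitted.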

human GPR37 [9] = target: T1, human GPR37; experiment: ERK phosphorylation; type: cell-based; conditions: OCN 20 nM; GPR37-transfected HEK293 cells; immunoblot
Outline: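 Human GPR37 introduced into HEK293 cells by calcium-phosphate transfection, then exposed to OCN 20 nM. Lysates made in RIPA buffer with protease inhibitors and assayed by BCA. 30–50 μg protein run on SDS-PAGE and blotted to PVDF or nitrocellulose. Blocked in 5% milk for 1 h, primary antibody overnight at 4°C, HRP secondary for 1 h at room temperature.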

GPR37^−/− mice = experiment: ICV delivery of OCN into GPR37^−/− mice: myelin PLP1 and MBP; type: in vivo, mouse; conditions: ICV 100 ng/day for 10 days, n ≥ 6
Outline: (§2)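 Synthesized mouse OCN at 100 ng/day, or PBS, was infused ICV for 10 days before analysis. Tissue protein was extracted in RIPA buffer with protease inhibitors and quantified by BCA. Then 30 to 50 μg was run on SDS-PAGE and blotted. Blots were blocked in 5% milk for 1 h, incubated with primary antibody overnight at 4°C, then with HRP-secondary for 1 h at room temperature.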

WT mice = experiment: ICV delivery of OCN into WT mice: myelin PLP1 and MBP; type: in vivo, mouse; conditions: ICV 100 ng/day for 10 days, n ≥ 6
Outline: as §2

[10] = system: OLs derived from primary rat OPCs; experiment: OL cell viability; type: cell-based; conditions: OCN 0 to 50 nM, up to 72 hours; MTT; n = 3 independent experiments
Outline: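 Rat OPCs were plated on poly-L-lysine at 1 × 10^4 per well in 96-well plates, in the presence of CNTF and T3. Cells were exposed to the test compound at 0 to 50 nM, or for up to 72 h. Viability was read with a commercial MTT kit.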

primary rat OPCs = experiment: OPC proliferation; type: cell-based; conditions: OCN 20 nM; EdU incorporation; n = 3 independent experiments
Outline: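 Primary rat OPCs (P1–P2 Sprague-Dawley forebrain) were plated on poly-L-lysine at 1 × 10^4/well in 96-well plates. They were treated with the test compound at 20 nM before assessment. Proliferation was read by EdU incorporation with a commercial kit.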

primary rat OLs [11] = experiment: Myrf expression in primary rat OLs; type: cell-based; conditions: n = 3 independent experiments
Outline: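 OPCs came from forebrains of P1–P2 Sprague-Dawley rats. Mixed glia were grown up to 12 days on poly-L-lysine, and microglia were removed by shaking at 200 rpm. OPCs were transduced with lentiviral shRNA against GPR37, then differentiated with CNTF and T3 for 48 h. The resulting OLs were treated with the test compound in differentiation medium for 48 h before analysis.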

OLs from GPR37^−/− mice = experiment: MBP expression in primary OLs from GPR37^−/− mice; type: cell-based, mouse; conditions: OPC from GPR37^−/− mice induced with T3; n = 3 independent experiments
Outline: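 Primary OPCs were isolated from P7–P8 GPR37−/− mouse pups. They were differentiated into mature OLs with T3 and CNTF, then treated with the test compound. OPC purity and OL induction were checked with specific markers.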

primary rat OLs [12] = experiment: ERK phosphorylation; type: cell-based
neurons = neurons (DRN, MRN, VTA, CA3); ref [16], [22], [51]; cited from earlier work
primary rat OLs [13] = experiment: cAMP production in primary rat OLs; type: cell-based
Outline: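 Rat OPCs were transduced with lentiviral shRNA against GPR37 and kept with CNTF and T3 for 48 h. They were then plated at 1 × 10^4/well on poly-L-lysine. Cells received forskolin plus the test compound at the indicated concentrations for 30 min. Intracellular cAMP was measured by cAMP-Glo Max luminescence to give concentration-response curves. Runs were repeated at least four times, each in triplicate.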

human GPR37 [14] = target: T1, human GPR37; experiment: PRESTO-Tango β-arrestin recruitment, GPR37-transfected HTLA cells; type: cell-based
Outline: as §1

human GPR37 [15] = target: T1, human GPR37; experiment: Intracellular calcium; type: cell-based; conditions: then OCN, GPR37-transfected HEK293-GCaMP6s cells
Outline: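 HEK293 cells stably expressing GCaMP6s (made by lentiviral infection of HEK293T) were transfected with human GPR37 for 48 h. Medium was swapped for HBSS with Ca2+/Mg2+ and cells held at 37°C for 30 min. Pretreatment was anti-GPR37 antibody or pertussis toxin, then OCN 20 nM. GCaMP6s fluorescence was imaged at 1 s intervals.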

human GPR37L1 [16] = experiment: Saturation binding of biotinylated OCN, GPR37L1-transfected cells; conditions: 2 hours at 37°C
Outline: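 HEK293T cells were transfected with GPR37L1 and replated on poly-L-lysine at 36 h. After 24 h they received serial dilutions of biotinylated OCN in 0.5% BSA/Ca2+/Mg2+ PBS for 2 h at 37°C. Cells were then washed, fixed in 4% PFA, permeabilised with 0.3% Triton, given extra-avidin peroxidase for 30 min and TMB, and read at 450 nm. Nonspecific binding used 100 μM unlabelled OCN; specific binding was total minus nonspecific; Kd came from saturation curves.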

YLGASVPSPDPLEPTREQCELNPACDELSDQYGLKTAYKRIYGITI [mouse OCN]
BrdU^+/CC1^+ differentiation OLs (OCN^−/− mice [1]; CC of OCN^−/− mice): decreased | CC1^+ cells (OCN^−/− mice [1]; CC of OCN^−/− mice): decreased | numbers of BrdU^+/PDGFRα^+ proliferative OPCs (OCN^−/− mice [1]; CC of OCN^−/− mice): rarely affected | numbers of total PDGFRα^+ OPCs (OCN^−/− mice [1]; OCN^−/− mice): rarely affected | expression of myelin PLP1 and MBP (OCN^−/− mice [1]; white matter regions (CC, SC) of OCN^−/− mice, n = 6): decreased | OCN level in CC and SC [2]: significant increase

biotinylated osteocalcin (OCN), species not stated (peptide)
Kd [3]: 14.1 nM

osteocalcin (YLGASVPSPDPLEPTREQCELNPACDELSDQYGLKTAYKRIYGITI; biotin (Biotin Protein Labeling Kit, Roche; sites not stated)) [OCN]
cAMP production (human GPR37 [4]): significantly inhibited cAMP production | OCN's suppression of the MBP level with GPR37L1 silenced (primary rat OLs [5]; primary rat OLs, GPR37L1 shRNA): unable to inhibit OCN’s suppression of the MBP level | expression of myelin PLP1 and MBP (primary rat OLs [5]; primary rat OPCs in differentiation medium, immunoblot, immunostaining): dose-dependent reduction | ability of crossing the blood-brain barrier [6]: crossing the blood-brain barrier (BBB) | deficit of thermal sensitivity (paw lick latency) (OCN^−/− mice [7]): partially rescued | luciferase responses (β-arrestin recruitment) (human GPR37L1 [8]): failed to exert luciferase responses | ERK phosphorylation (human GPR37 [9]): stimulated ERK phosphorylation | expression of myelin PLP1 and MBP in CC (GPR37^−/− mice): absent | expression of myelin PLP1 and MBP in CC (WT mice): significant down-regulation | OL cell viability [10]: no effects | OPC proliferation (primary rat OPCs): no effects | down-regulation of Myrf by OCN with GPR37 knockdown (primary rat OLs [11]; GPR37 shRNA, OCN 20 nM): abolished | expression of Myrf (primary rat OLs [11]): dose-dependently inhibited | myelin MBP response to OCN, GPR37 absent (OLs from GPR37^−/− mice): unresponsive | ERK phosphorylation (primary rat OLs [12]; myelinating primary rat OLs): boost of ERK phosphorylation | synthesis of monoamine neurotransmitters (neurons): promote the synthesis of monoamine neurotransmitters | synthesis of γ-aminobutyric acid (GABA) (neurons): reduce the synthesis of γ-aminobutyric acid (GABA) | OCN-induced inhibition of intracellular cAMP production with GPR37 silenced (primary rat OLs [13]; GPR37 shRNA): substantially prevented | intracellular cAMP level (primary rat OLs [13]; forskolin and OCN 30 min): reduction of the intracellular cAMP level | luciferase activity (β-arrestin recruitment) (human GPR37 [14]): dose-dependent increase

pertussis toxin [PTX, reference compound]
effect of pretreatment on OCN-triggered increase of iCa^2+ (human GPR37 [15]): abolished | effect of pretreatment on OCN-caused boost of ERK phosphorylation (primary rat OLs [12]; PTX pretreatment, primary rat OLs): blocked | effect of pretreatment on OCN-caused reduction of the intracellular cAMP level (primary rat OLs [13]; PTX pretreatment): blocked

{Biotin-Ahx}-YLGASVPSPDPLEPTREQCELNPACDELSDQYGLKTAYKRIYGITI (disulfide 19-25; N-terminus assumed) [biotinylated OCN]
binding to GPR37L1 (human GPR37L1 [16]): bound to GPR37 rather than GPR37L1
